Compound activity deposited in PubChem by several laboratories.
A selection: hits, their analogues and other compounds. The true share with any hit is near 2.5%.
Bfl-1 A1 inh – caspase 3/7 activation in MEF A1-2A-BIM cells, primary screen, A1 inhibitor project, cell-based, luminescence, HTS | Caspase-Glo 3/7 luminescence, 3 h; percent of clofoctol response, vehicle zero | caspase activation, % (no concentration beside the values) | 330,000 compounds, 0.066% hits;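 active = over half of replicate activation scores above 10%, or exactly half above 10 with the replicate mean above 10; inconclusive = replicate mean below 10 yet half the replicates above 10; inactive = over half of replicates below 10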
MC4R antag cAMP – MC4R antagonists of cAMP signaling, primary screen, cell-based, TR-FRET, antagonist arm of biased-ligand search; Melanocortin receptor 4 (Homo sapiens), P32245; MC4R-expressing cells, MTII-stimulated cAMP, LANCE TR-FRET; inhibition, % at 6.5 µM; 360,000 compounds, 0.48% hits;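 active = inhibition above its plate's cutoff, the mean of tested wells on that plate plus 3 SD, cut at about 29% in these data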;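 also: 0% = Melanotan II alone and 100% = Melanotan II plus saturating MCL0020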
Target sequence (P32245 whole entry, looked up): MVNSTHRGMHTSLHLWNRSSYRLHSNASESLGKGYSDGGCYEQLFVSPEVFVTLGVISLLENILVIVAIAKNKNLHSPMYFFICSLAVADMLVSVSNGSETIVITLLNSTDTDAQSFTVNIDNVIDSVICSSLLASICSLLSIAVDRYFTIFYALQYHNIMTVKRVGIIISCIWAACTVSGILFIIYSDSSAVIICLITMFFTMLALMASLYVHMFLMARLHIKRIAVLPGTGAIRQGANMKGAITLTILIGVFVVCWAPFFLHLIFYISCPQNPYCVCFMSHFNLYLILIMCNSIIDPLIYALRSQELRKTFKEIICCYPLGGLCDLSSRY
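System: U2OS cells stably expressing human melanocortin 4 receptor (MC4R). Reagent: Melanotan II challenge after compound preincubation. Doses: 6.5 µM. Times: 30-min compound, 1-h challenge, 1-h detection, room temperature. Measured by: TR-FRET with Eu-cAMP and labeled anti-cAMP, 671 nm. Replicates: singlicate.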
Tb MetRS inh – T. brucei MetRS inhibitors, primary screen, biochemical, luminescence; inhibition, % at 11.9 µM; methionyl-tRNA synthetase (Trypanosoma brucei brucei); 360,000 compounds, 0.4% hits; AID 624268, 2012; purified T. brucei MetRS, ATP depletion, Kinase-Glo luminescence;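 active = inhibition above a per-plate cutoff of the control wells' mean inhibition plus 3 SD, cut at about 5.5% in these data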;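 also: 0% = DMSO wells median and 100% = median of wells with control inhibitor compound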
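Dosing: 11.9 µM compound single dose, 0.9% DMSO; Assay system: purified T. brucei MetRS enzyme; Measured by: Kinase-Glo luciferase luminescence reporting remaining unconsumed ATP; Schedule: 15 min plus 2 h at 25 °C.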
NALP3 yeast inh – NALP3 inflammasome inhibitors in reconstituted yeast, primary screen, luminescence, uHTS; 330,000 compounds, 0.39% hits; Yeast reconstituted NLRP3/ASC/caspase-1, beta-gal luminescence, 24 h; inhibition, % at 10 µM;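 active = inhibition of 50% or more; inactive = inhibition below 50%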;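 also: plate controls were induced DMSO wells for no effect and uninduced yeast grown without galactose for full effect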
NALP1 yeast inh – NALP1 inflammasome inhibitors in reconstituted yeast, colorimetric, S. cerevisiae, triplicate retest; S. cerevisiae NALP1/ASC/caspase-1 growth, X-gal OD620, 72 h; inhibition, % at 10 µM; 280,000 compounds, 0.61% hits; AID 2071, 2009; in the data active = inhibition mostly above about 24%, no sharp cut-off; inactive = mostly below about 32%
MC4R barr agon – MC4R agonists recruiting beta-arrestin, primary screen, cell-based, luminescence, agonist arm of biased-ligand search; Melanocortin receptor 4 (Homo sapiens), P32245; U2OS MC4R beta-arrestin complementation; percent of melanotan II response, DMSO zero; activation, % at 8.9 µM; 360,000 compounds, 0.98% hits;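 active = activation above a per-plate cutoff, the mean activation of sample wells on that plate plus 3 SD, cut at about 8% in these data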
MC4R barr conf – MC4R beta-arrestin agonists, retest, confirmation, cell-based, luminescence, U2OS. shares compounds with MC4R barr agon. U2OS MC4R beta-arrestin recruitment; scaled DMSO 0%, Melanotan II 100%. activation, % at 8.9 µM. 2,400 compounds, 31% hits. AID 602192, 2012;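 active = mean activation across replicates above the hit cutoff set in the earlier primary screen, cut at about 8% in these data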
MOR-DOR barr ag – agonists of MOR-DOR heterodimerization, counter-screen for MC4R biased agonist project, cell-based, luminescence. AID 602194, 2012. activation, % at 9.2 µM. U2OS PathHunter beta-arrestin, beta-gal luminescence; percent of deltorphin B response, DMSO zero. shares compounds with MC4R barr agon. 2,400 compounds, 5.8% hits;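 active = mean activation across replicates exceeds the hit threshold derived in the earlier primary screen, cut at about 18% in these data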;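 also: 100% = deltorphin B at 0.9 µM final and 0% = DMSO alone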
* hit, by the source's call; ? = inconclusive; · = no result given.

SMILES	Bfl-1 A1 inh	MC4R antag cAMP	Tb MetRS inh	NALP3 yeast inh	NALP1 yeast inh	MC4R barr agon	MC4R barr conf	MOR-DOR barr ag
CCCCn1c(NCc2ccccn2)nc2ccccc21	-1	2	1	2	-14	-1	·	·
CNC(C)C(=O)NC(C(=O)NC(C)C(=O)NNc1ccccc1)C(C)C (stereo not drawn)	·	16	1	·	·	2	·	·
COc1ccc(NC(=O)c2c(Nc3ccccc3)sc(C(=O)c3ccc(F)cc3)c2N)cc1	0	1	0	32	24	12*	14*	9
Cc1ccc(C2CC(=O)NC(SCCC(C)C)=C2C#N)cc1 (stereo not drawn)	0	5	0	-2	1	9.6*	2	4
CCOc1ccc(Nc2oc(-c3cccs3)nc2C#N)cc1	1	-2	-1	31	21	18*	5	10
C#CCNC(=O)C[C@@H]1C[C@@]2(C(=O)OC)CCCCC=C2N(CCCCCCCC)C1=O	·	·	0	·	·	·	·	·
CCCC1=[N+](CC(=O)c2ccc(Br)cc2)CCn2cccc21	-1	11	0	19	0	3	·	·
Cc1cc(OC(C)C(=O)NCc2ccncc2)c2c(C)c(C)c(=O)oc2c1 (stereo not drawn)	1	-5	-1	14	40	-2	·	·
c1ccc2nc3c(ccc4ccccc43)cc2c1	·	-3	0	·	·	-1	·	·
Cc1ccc(C(=O)NC(=S)Nc2ccccc2N2CCOCC2)cc1C	0	-1	0	25	14	-3	·	·
Cc1cccc(C)c1NC(=O)CN1CCc2ccccc2C1	0	4	0	·	·	0	·	·
Cc1nc2c(C)cccn2c(=O)c1NC(=O)c1cccc2ccccc12	-1	-5	0	18	·	-3	·	·
O=C1C2C3CC4C5C3C1C5C1(SCCS1)C42 (stereo not drawn)	·	·	0	·	·	·	·	·
COc1ccc(-c2ccc(/C=C3/C(=N)N4C=CSC4=NC3=O)o2)c([N+](=O)[O-])c1	-2	-3	1	·	18	20*	3	2
O=C(Cn1nnc(-c2ccc(F)cc2)n1)NC(=O)NC1CCCCC1	·	5	0	·	·	9.7*	2	5
CC(C)c1ccccc1NC(=O)Nc1nc(C(N)Cc2ccc(C(F)(F)F)cc2)cs1 (stereo not drawn)	·	7	0	·	·	15*	14*	17
CN(C)CCCN(C(=O)COc1ccccc1)c1nc2ccc(Cl)cc2s1	0	9	0	11	-7	4	·	·
CCCCCCCCNC(=O)c1cccnc1SCC(=O)Nc1ccccc1OC	1	-2	0	3	19	15*	8	5
CC(=O)Nc1cc(-c2ccccc2N(C)C)cn2c(-c3ccccc3)cnc12	·	6	0	·	·	18*	32*	3
O=C(NCCN1CCOCC1)c1ccccc1OCc1ccccc1	0	9	0	5	·	-1	·	·
